Holding throughout (assay type): functional, cell-based
Assay [1] concerns PC-3M. In words: Anti-invasive activity against human PC3M cells at 50 nM.
The test system of assay [2] is PC-3M. The experiment in a line: Effect on paracellular permeability of calcitonin-treated human PC3M cells. In outline: (§1)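 PC-3M grown at confluency on Transwell filters in complete medium until TER developed. Tetramethylrhodamine-dextran (4 kDa, 1 mg/mL in HBSS) added to upper chamber, HBSS in lower.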
In assay [3] the test system is PC-3M. The experiment in a line: Effect on calcitonin-stimulated decrease in transepithelial resistance in human PC3M cells. In outline:
(§2)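 PC-3M plated at confluency on Transwell filters (0.4 µm pores) in complete medium with 25 mM Hepes, pH 7.4. Cultured with or without CT (50 nM). TER measured in duplicate wells every 12 h with a voltohmmeter. Values blank-subtracted (filter plus bathing medium) and normalized to filter area.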

Assay [4] concerns PC-3M. The experiment in a line: Effect on baseline transepithelial resistance in human PC3M cells. An outline of the steps:
as §2

For assay [5], the system named is PC-3M. In words: Effect on paracellular permeability of human PC3M cells. In outline:
as §1

The test system of assay [6] is PC-3M. The experiment in a line: Antiproliferative activity against human PC3M cells at 5 to 50 nM by MTT assay. In general terms: Tetrazolium assays rely on reduction of a dye to a coloured formazan, in cell work by metabolically active cells.
Assay [7] has as its system PC-3M. In words: Cytotoxicity against human PC3M cells at 50 nM by MTT assay.

Activity calls are given as the source filed them. No cut-off for these calls is given here.

Take `C/C1=C\CC/C(CO)=C/[C@H](O)C[C@@](C)(O)/C=C/[C@H](C(C)C)CC1`: the outcome in the assay with PC-3M [1] was Active.

For `CCNC(=O)O[C@H]1/C=C(\C)CC/C=C(\C)CC[C@@H](C(C)C)/C=C/[C@](C)(O)C1`, the outcome in the assay on PC-3M [2], in the assay on PC-3M [3], in the assay with PC-3M [4], in the assay on PC-3M [1], in the assay on PC-3M [5] and with PC-3M [6] was Active.

As for `C/C1=C\[C@H](OC(=O)NCc2ccccc2)C[C@@](C)(O)/C=C/[C@H](C(C)C)CC/C(C)=C/CC1`, the outcome with PC-3M [1] and in the assay on PC-3M [6] was Active.

As for `C/C1=C\C[C@@H](O)/C(C)=C/[C@H](O)C[C@@](C)(O)/C=C/[C@H](C(C)C)CC1`, in the assay with PC-3M [1], the result was Active.

On to `C/C1=C\[C@H](OC(=O)NCCCl)C[C@@](C)(O)/C=C/[C@H](C(C)C)CC/C(C)=C/CC1`, for which the result in the assay with PC-3M [1] and with PC-3M [6] was Active.

As to `C/C1=C\[C@H](O)C[C@@](C)(O)/C=C/[C@H](C(C)C)CC/C(CO)=C/CC1`, the outcome in the assay on PC-3M [1] was Active.

As to `C/C1=C\[C@H](O)C[C@@](C)(O)/C=C/[C@H](C(C)C)C[C@@H](O)/C(C)=C/CC1`, the result in the assay on PC-3M [1] was Active. Further, the outcome in the assay on PC-3M [7] was inactive.
